Screening results: PubChem BioAssay, The Scripps Research Institute Molecular Screening Center
Compounds with a hit are over-represented: about 2.2% of the library has one in this group of screens.
NR2E3 ag-1: human photoreceptor-specific nuclear receptor agonism | Q9Y5X4 | inhibition of corepressor binding, % at 3.98 µM | 0.35% of 360,000 active | AID 602229 | CHO-S Gal4-NCOR/VP16-NR2E3 two-hybrid, luciferase;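 active = inhibition above the mean of all tested compounds plus 3 SD, cut at about 70% in these data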;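 also: 0% = DMSO with NR2E3 transfected cells and 100% = cells lacking NR2E3 construct; higher means lower luciferase signal from less NR2E3 corepressor binding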
COUP-TFII inh: blocks human COUP-TFII nuclear receptor; HEK293T NGFI-A luciferase reporter, luminescence; AID 686940; inhibition, % at 8.6 µM; 0.7% of 370,000 active;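 active = inhibition above a per-plate cutoff, mean inhibition of test wells between control levels plus 3 SD, cut at about 38% in these data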;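 also: cells cotransfected with COUP-TFII expression vector driving the NGFI-A reporter; 0% = median of COUP-TF2 test wells and 100% = reporter-only cells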
Target sequence (P24468 whole entry, looked up): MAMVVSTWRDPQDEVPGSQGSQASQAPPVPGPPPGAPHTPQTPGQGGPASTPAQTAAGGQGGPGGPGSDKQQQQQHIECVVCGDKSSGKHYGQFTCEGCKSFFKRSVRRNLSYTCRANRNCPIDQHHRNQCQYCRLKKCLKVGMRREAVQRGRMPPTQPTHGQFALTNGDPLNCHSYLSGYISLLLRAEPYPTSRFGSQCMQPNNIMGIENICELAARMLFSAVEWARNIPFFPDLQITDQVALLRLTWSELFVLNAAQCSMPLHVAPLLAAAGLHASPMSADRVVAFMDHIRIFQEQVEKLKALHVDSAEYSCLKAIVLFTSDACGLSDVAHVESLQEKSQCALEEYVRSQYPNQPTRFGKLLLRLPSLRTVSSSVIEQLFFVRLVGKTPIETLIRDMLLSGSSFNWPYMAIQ
SMARCA2 activ: increases SMARCA2 function in MMTV reporter cells | activation, % at 9.1 µM | 1% of 370,000 active | MG213 cells, MMTV-luciferase reporter, dexamethasone, overnight; in the data active = activation above about 7.8%;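 also: 0% = vehicle wells and 100% = reference activator wells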
GalR3 antag: human GalR3 antagonism | AID 651719 | O60755 | 0.44% of 360,000 active | inhibition, % at 3 µM | HEK293 GalR3-CNG cAMP membrane potential fluorescence; galR3 body fused to GalR1 C-terminus;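 active = inhibition above the screen-wide average plus 3 SD, cut at about 13% in these data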;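 also: forskolin and galanin both at EC90 stimulate the cells; cAMP rise reported by CNG channel membrane potential dye signal; 0% = forskolin plus galanin with DMSO and 100% = forskolin alone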
NR2E3 ag-2: activates human photoreceptor nuclear receptor NR2E3 | Q9Y5X4 | 0.12% of 320,000 active | GST-NR2E3/biotin-RetCOR TR-FRET, 1536-well | AID 2300 | inhibition of corepressor binding, % at 4.78 µM;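 active = percent inhibition above the cutoff of mean plus 3 SD of all tested compounds, set per screening campaign, cut at about 20% in these data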;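 also: 0% = DMSO wells and 100% = biotin wells as full block of FRET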
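Format: 1536-well format; test system: GST-NR2E3 and biotin-RetCOR proteins; read-out basis: percent inhibition of TR-FRET ratio; timing: 5 h incubation at 4 °C; detection: time-resolved FRET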
NR2E3 ag conf: confirmation of human NR2E3 agonists; shares compounds with NR2E3 ag-1; CHO-S mammalian two-hybrid NR2E3-NCOR, luciferase luminescence; inhibition, % at 3.98 µM; 51% of 2,300 active;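 active = average inhibition above a cutoff equal to the mean inhibition of all tested compounds plus one SD, cut at about 70% in these data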;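 also: 0% = DMSO in NR2E3 cells and 100% = DMSO in cells lacking NR2E3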
VP16 counter: GAL4-VP16 reporter inhibition in NR2E3 agonist counterscreen; inhibition, % at 3.98 µM; shares compounds with NR2E3 ag-1; CHO-S GAL4-VP16 luciferase reporter, luminescence; 29% of 2,300 active;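 active = mean inhibition above a cutoff equal to the average over all tested compounds plus one standard deviation, cut at about 70% in these data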;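 also: luciferase from a UAS reporter driven by GAL4-VP16 transactivation; 0% = DMSO with VP16-transfected cells and 100% = DMSO with cells lacking VP16; higher means less reporter light so more repression of VP16 activity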
* marks the source's active call; other numbers are inactive results; . = no result given.

SMILES	NR2E3 ag-1	COUP-TFII inh	SMARCA2 activ	GalR3 antag	NR2E3 ag-2	NR2E3 ag conf	VP16 counter
COCCOC(=O)CSc1ncccc1-c1nc2cc(C)c(C)cc2[nH]1	-38	-37	1	-5	1	.	.
Cc1ccc(Nc2c(-c3ccccn3)nc3cc(C)ccn23)cc1	68	35	1	2	2	99*	87*
C/C(=N\NC(=O)Nc1ccccc1)c1ccc2ccccc2c1	-74	-12	0	-7	-2	.	.
O=C1c2ccccc2C(=O)c2c1oc(C(F)(F)F)c2C(=O)c1ccccc1	112*	-4	1	-2	4	98*	87*
Nc1cc(=O)[nH]c(SC/C=C/c2ccccc2)n1	12	-16	0	0	-3	.	.
COc1cc(NS(=O)(=O)c2ccc(C)cc2)c2ncccc2c1	82*	1	-10	-1	0	-20	3
Cc1cc(=O)[nH]c(SCC(=O)Nc2ccc3c(c2)CCC3)c1C#N	55	-12	-4	-1	0	39	41
COc1cc(NS(=O)(=O)c2cc3[nH]c(=O)c(=O)[nH]c3cc2C)cc(OC)c1OC	1	2	-2	-2	0	.	.
CN1CCN(C(=O)CCN2C(=O)S/C(=C/c3ccc(Cl)cc3)C2=O)CC1	17	0	-2	0	-1	.	.
O=C(C[n+]1ccc(C(=O)NCc2ccccc2)cc1)c1ccc2c(c1)OCCO2	-20	-12	-1	-3	3	.	.
CCCn1c(=N)n(CC(O)COc2ccc(C)cc2)c2ccccc21 (centres undefined)	17	3	-1	-3	-4	.	.
Cc1nc(NC(=O)c2ccco2)sc1C(=O)Nc1ccc(Br)cc1	54	.	.	.	7	64	22
COc1ccc(N2CCN(C(CNC(=O)C(C)(C)C)c3ccco3)CC2)cc1 (centres undefined)	-11	2	1	3	3	.	.
Cc1cccc(C(=O)Nc2nnc(SCC(=O)Nc3ccc4c(c3)oc3ccccc34)s2)c1	8	-10	-5	-2	4	.	.
Nc1nc2c(ncn2[C@@H]2O[C@H](C(=O)N[C@H](Cc3ccccc3)C(=O)O)[C@@H](O)[C@H]2O)c(=O)[nH]1	.	3	2	-6	.	.	.
CN(Cc1ccc(F)cc1)C(=O)c1cccc(S(=O)(=O)N2CCN(c3ccc(F)cc3)CC2)c1	60	24	-2	-4	-2	38	30
O=C(Nc1cccc(F)c1)N1CCCCCC1	-43	-4	6	-4	-1	.	.
COc1ccc(CNC(=O)c2ccc3ccccc3n2)cc1OC	85*	28	-4	-12	-1	60	44
CC(=O)N1CCc2cc(Br)c(S(=O)(=O)NCc3ccc(Cl)cc3)cc21	.	-3	-5	.	.	.	.
O=C1C(=O)N(c2nccs2)C(c2ccccc2F)/C1=C(\O)c1ccc2c(c1)OCCO2 (centres undefined)	93*	4	1	2	12	92*	64
Cc1cccc(Cc2cnc(N3C(=N)SC(c4ccccc4)C3=O)s2)c1 (centres undefined)	-14	17	-1	1	-1	.	.
CC(C)CNC(=O)CC1Oc2ccccc2NC1=O (centres undefined)	.	3	-3	.	.	.	.
Cc1oc(-c2ccc(Cl)cc2)nc1CS(=O)CC(=O)NCCCN1CCCC(C)C1 (centres undefined)	22	1	2	-6	2	.	.
CCCNC(=O)Cn1cccc1C(=O)c1ccccc1	89*	2	-4	-2	-2	22	11
Cc1cc(C)n2nc(SCC(=O)c3cc(C)n(-c4cc(C)on4)c3C)nc2n1	92*	25	-3	-2	2	94*	81*
SMILES	NR2E3 ag-1	COUP-TFII inh	SMARCA2 activ	GalR3 antag	NR2E3 ag-2	NR2E3 ag conf	VP16 counter
CSc1nnc2c(n1)C[C@H](c1ccccc1)[C@@H](C)[C@@H](C(=O)N1CCCC1)C2	.	3	-1	.	.	.	.
O=C(NC1CCCCN(Cc2cccc(C(F)(F)F)c2)C1=O)c1ccc(F)c(F)c1 (centres undefined)	.	10	-1	.	.	.	.
O=C(NCc1ccccn1)c1ccc2c(=O)n3nc(Nc4ccccc4)sc3nc2c1	-15	-10	1	-2	5	.	.
COc1cnc(-c2ccccn2)nc1Sc1ccc(C)cc1	94*	28	-4	-9	1	42	30
O=C(Cc1cc(=O)[nH][nH]1)N/N=C/c1ccccc1C(F)(F)F	.	0	3	.	.	.	.
CC(=O)N1CCCN(C(=O)CCn2nnc3ccccc32)CC1	.	-11	-2	.	.	.	.
Cc1ccnc2c1ccc1cccnc12	74*	-3	4	-4	.	17	-11
O=[N+]([O-])c1cc(C(F)(F)F)cc([N+](=O)[O-])c1NCCNC(=S)Nc1ccc(Cl)c(Cl)c1	65	7	-9	-4	2	98*	25
COc1ccc(NC(=O)CSc2nc3sc(C)cc3c(=O)n2C)cc1	-10	-21	1	-8	3	.	.
CCOc1ccc(N(CC(=O)NC2CCCCC2)C(=O)CSc2nnc(COc3ccccc3)o2)cc1	6	-13	-5	-4	4	.	.
CCOC(=O)c1ccc(NS(=O)(=O)c2cc3c4c(c2)CCN4C(=O)CC3)cc1	63	18	-6	-1	-2	22	28
COC(=O)c1cc2c(c3c4cc(C)ccc4n(C(=O)c4ccccc4)c13)C(=O)N(Cc1ccccc1)C2	.	-10	-2	-7	.	.	.
CC(=O)N1c2ccc(S(=O)(=O)N3CCC(C(=O)Nc4cccc(Cl)c4)CC3)cc2CC1C (centres undefined)	78*	21	-3	-3	2	74*	52
Cc1ccc(OCC(=O)Nc2ccc(S(=O)(=O)N3CCCCC3)cc2)c([N+](=O)[O-])n1	2	9	-3	-6	0	.	.
O=C(Cc1ccccc1)NNc1ccc2ccccc2c1	50	3	0	-6	-2	53	5
Cc1ccc(COC(=O)c2cccc(S(=O)(=O)N3CCCCCC3)c2)cc1	-10	1	-6	-2	2	.	.
Cc1ccccc1C(=O)N[C@@H](Cc1cccnc1)C(=O)N1CCC[C@H]1C(=O)NCCc1ccccc1Cl	.	11	2	-7	.	.	.
CCOC(=O)C1CCN(C(=O)C(C)(C)NC(=O)Nc2ccc3c(c2)CCC3)CC1	.	4	.	.	.	.	.
Cc1ccnc2c1ccc1c(C)ccnc12	78*	.	.	.	2	43	10
